Laboratory results: ChEMBL document CHEMBL1149773, “Synthesis, determination of the lipophilicity, anticancer and antimicrobial properties of some fused 1,2,4-triazole derivatives” (Eur J Med Chem, 2008)
Values after ≈ are worked out from the molar mass of the structure shown.

Tests used:
[1] = Antiproliferative activity against human RPMI cells assessed as cell viability at 100 uM by MTT assay; type: functional; settings: read-out: Activity
How it was run: (§1)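 Log-phase cells, kept in supplemented RPMI 1640 (HSF in DMEM/10% FBS) at 37 °C, 5% CO2, were exposed 24 h to 1, 50 or 100 µM compound from DMSO. They were washed, given 0.5 mg/mL MTT in HEPES buffer pH 7.4 for 45 min at 37 °C, and formazan was dissolved in DMSO and read at 570 nm. Values are % viability versus control from three independent measurements.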

[2] = Antiproliferative activity against human skin fibroblast assessed as cell viability at 1 uM by MTT assay; type: cell-based; settings: human skin fibroblasts, read-out: Activity; how it was run: as §1
[3] = Antiproliferative activity against human skin fibroblast assessed as cell viability at 50 uM by MTT assay; type: cell-based; settings: human skin fibroblasts, read-out: Activity
How it was run: (§2)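 MTT viability assay on primary human skin fibroblasts grown in DMEM with 10% FBS and penicillin/streptomycin. Compounds were dissolved in DMSO and given at 1, 50 or 100 µM for 24 h. Cells were washed in HEPES-buffered medium (pH 7.4) and then given MTT 0.5 mg mL⁻¹ for 45 min at 37 °C. Formazan was dissolved in DMSO and read at 570 nm. Viability is % of control; three independent measurements.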

[4] = Antiproliferative activity against human RPMI cells assessed as cell viability at 1 uM by MTT assay; type: functional; settings: read-out: Activity; how it was run: as §1
[5] = Lipophilicity, log kw in acetonitrile aqueous system at pH 3.5; type: physicochemical
How it was run: (§3)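 RP-HPLC on an octadecyl silica column (150 × 4.6 mm, 5 µm) at 22 ± 1 °C, flow 1.0 mL min⁻¹, UV detection at 254 nm. Mobile phase was methanol, acetonitrile or dioxane with water and 0.01 M phosphate buffer pH 3.5 containing 0.05 M DEA. log k_W was extrapolated to pure water by regression.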

HeLa [6] = assay: Antiproliferative activity against human HeLa cells assessed as cell viability at 100 uM by MTT assay; type: functional; settings: read-out: Activity; how it was run: as §1
[7] = Lipophilicity, log kw in dioxane aqueous system at pH 3.5; type: physicochemical; settings: buffer; how it was run: as §3
HeLa [8] = assay: Antiproliferative activity against human HeLa cells assessed as cell viability at 50 uM by MTT assay; type: functional; settings: read-out: Activity; how it was run: as §1
[9] = Lipophilicity, log kw in methanol aqueous system at pH 3.5; type: physicochemical; how it was run: as §3
[10] = Antiproliferative activity against human RPMI cells assessed as cell viability at 50 uM by MTT assay; type: functional; settings: read-out: Activity; how it was run: as §1
[11] = Antiproliferative activity against human skin fibroblast assessed as cell viability at 100 uM by MTT assay; type: cell-based; settings: human skin fibroblasts, read-out: Activity; how it was run: as §2
HeLa [12] = assay: Antiproliferative activity against human HeLa cells assessed as cell viability at 1 uM by MTT assay; type: functional; settings: read-out: Activity; how it was run: as §1
Escherichia coli [13] = assay: Antimicrobial activity against Escherichia coli ATCC 25922 at 200 ug/mL by disc-diffusion method; type: functional; settings: read-out: IZ
How it was run: (§4)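 Kirby–Bauer disc diffusion: 5 mm paper discs soaked in compound solution in DMSO (100 or 200 µg/mL; reference drugs 200 µg/mL) and laid on inoculated Mueller-Hinton agar (bacteria) or Sabouraud agar (C. albicans, Aspergillus). DMSO discs were the control. Plates ran 24 h at 35 °C. Inhibition zone diameter was scored 0–10 mm R, 11–16 mm I, 17–25 mm S; triplicate.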

Klebsiella aerogenes [14] = assay: Antimicrobial activity against Enterobacter aerogenes at 100 ug/mL by disc-diffusion method; type: functional; settings: read-out: IZ; how it was run: as §4
Pseudomonas aeruginosa [15] = assay: Antimicrobial activity against Pseudomonas aeruginosa ATCC 27853 at 200 ug/mL by disc-diffusion method; type: functional; settings: read-out: IZ; how it was run: as §4
Klebsiella aerogenes [16] = assay: Antimicrobial activity against Enterobacter aerogenes at 200 ug/mL by disc-diffusion method; type: functional; settings: read-out: IZ; how it was run: as §4
Streptococcus pyogenes [17] = assay: Antimicrobial activity against Streptococcus pyogenes at 200 ug/mL by disc-diffusion method; type: functional; settings: read-out: IZ; how it was run: as §4
Streptococcus pyogenes [18] = assay: Antimicrobial activity against Streptococcus pyogenes at 100 ug/mL by disc-diffusion method; type: functional; settings: read-out: IZ; how it was run: as §4
Streptococcus agalactiae [19] = assay: Antimicrobial activity against Streptococcus agalactiae at 200 ug/mL by disc-diffusion method; type: functional; settings: read-out: IZ; how it was run: as §4
Candida albicans [20] = assay: Antimicrobial activity against Candida albicans ATCC 10231 at 100 ug/mL by disc-diffusion method; type: functional; settings: read-out: IZ; how it was run: as §4
Escherichia coli [21] = assay: Antimicrobial activity against Escherichia coli ATCC 25922 at 100 ug/mL by disc-diffusion method; type: functional; settings: read-out: IZ; how it was run: as §4
Proteus vulgaris [22] = assay: Antimicrobial activity against Proteus vulgaris at 100 ug/mL by disc-diffusion method; type: functional; settings: read-out: IZ; how it was run: as §4
Aspergillus sp. [23] = assay: Antimicrobial activity against Aspergillus sp. at 200 ug/mL by disc-diffusion method; type: functional; settings: read-out: IZ; how it was run: as §4
Pseudomonas aeruginosa [24] = assay: Antimicrobial activity against Pseudomonas aeruginosa ATCC 27853 at 100 ug/mL by disc-diffusion method; type: functional; settings: read-out: IZ; how it was run: as §4
Candida albicans [25] = assay: Antimicrobial activity against Candida albicans ATCC 10231 after 24 hrs by microdilution assay; type: functional; settings: ATCC 10231, 24 h
[26] = test system: Staphylococcus epidermidis; assay: Antimicrobial activity against Staphylococcus epidermidis at 100 ug/mL by disc-diffusion method; type: functional; settings: read-out: IZ; how it was run: as §4
Candida albicans [27] = assay: Antimicrobial activity against Candida albicans ATCC 10231 at 200 ug/mL by disc-diffusion method; type: functional; settings: read-out: IZ; how it was run: as §4
Streptococcus agalactiae [28] = assay: Antimicrobial activity against Streptococcus agalactiae at 100 ug/mL by disc-diffusion method; type: functional; settings: read-out: IZ; how it was run: as §4
Klebsiella pneumoniae [29] = assay: Antimicrobial activity against Klebsiella pneumoniae at 100 ug/mL by disc-diffusion method; type: functional; settings: read-out: IZ; how it was run: as §4
Staphylococcus aureus [30] = assay: Antimicrobial activity against Staphylococcus aureus ATCC 25923 at 200 ug/mL by disc-diffusion method; type: functional; settings: read-out: IZ; how it was run: as §4
Klebsiella pneumoniae [31] = assay: Antimicrobial activity against Klebsiella pneumoniae at 200 ug/mL by disc-diffusion method; type: functional; settings: read-out: IZ; how it was run: as §4
Aspergillus sp. [32] = assay: Antimicrobial activity against Aspergillus sp. at 100 ug/mL by disc-diffusion method; type: functional; settings: read-out: IZ; how it was run: as §4
Staphylococcus aureus [33] = assay: Antimicrobial activity against Staphylococcus aureus ATCC 25923 at 100 ug/mL by disc-diffusion method; type: functional; settings: read-out: IZ; how it was run: as §4
Proteus vulgaris [34] = assay: Antimicrobial activity against Proteus vulgaris at 200 ug/mL by disc-diffusion method; type: functional; settings: read-out: IZ; how it was run: as §4
[35] = test system: Staphylococcus epidermidis; assay: Antimicrobial activity against Staphylococcus epidermidis at 200 ug/mL by disc-diffusion method; type: functional; settings: read-out: IZ; how it was run: as §4
Staphylococcus aureus [36] = assay: Antimicrobial activity against Staphylococcus aureus ATCC 25923 after 24 hrs by microdilution assay; type: functional; settings: ATCC 25923, 24 h

Structure (SMILES)	logKw [5]	logKw [7]	logKw [9]	viability at 100 µM [1] [%]	viability at 1 µM [2] [%]	viability at 50 µM [3] [%]	viability at 1 µM [4] [%]	viability at 100 µM (HeLa [6]) [%]	viability at 50 µM (HeLa [8]) [%]	viability at 50 µM [10] [%]	viability at 100 µM [11] [%]	viability at 1 µM (HeLa [12]) [%]	zone of inhibition at 200 µg/mL (Escherichia coli [13]) [mm]	zone of inhibition at 100 µg/mL (Klebsiella aerogenes [14]) [mm]	zone of inhibition at 200 µg/mL (Pseudomonas aeruginosa [15]) [mm]	zone of inhibition at 200 µg/mL (Klebsiella aerogenes [16]) [mm]	zone of inhibition at 200 µg/mL (Streptococcus pyogenes [17]) [mm]	zone of inhibition at 100 µg/mL (Streptococcus pyogenes [18]) [mm]	zone of inhibition at 200 µg/mL (Streptococcus agalactiae [19]) [mm]	zone of inhibition at 100 µg/mL (Candida albicans [20]) [mm]	further results
Clc1ccc(N2CCn3cnnc32)cc1	2.7	1.89	2.19	87.5	101	90.9	104	68.4	67.6	96.9	90.7	77.9									
Sc1nnc2n1CCN2c1ccc(Cl)cc1		-0.09											0	0	0	0	0	0	0	17	zone of inhibition at 100 µg/mL (Escherichia coli [21]): 0 mm; zone of inhibition at 100 µg/mL (Proteus vulgaris [22]): 0 mm; zone of inhibition at 200 µg/mL (Aspergillus sp. [23]): 0 mm; zone of inhibition at 100 µg/mL (Pseudomonas aeruginosa [24]): 0 mm; MIC (Candida albicans [25]): 30.9 µM (≈ 7.81 µg/mL); zone of inhibition at 100 µg/mL [26]: 0 mm; zone of inhibition at 200 µg/mL (Candida albicans [27]): 17 mm; zone of inhibition at 100 µg/mL (Streptococcus agalactiae [28]): 0 mm; zone of inhibition at 100 µg/mL (Klebsiella pneumoniae [29]): 0 mm; zone of inhibition at 200 µg/mL (Staphylococcus aureus [30]): 0 mm; zone of inhibition at 200 µg/mL (Klebsiella pneumoniae [31]): 0 mm; zone of inhibition at 100 µg/mL (Aspergillus sp. [32]): 0 mm; zone of inhibition at 100 µg/mL (Staphylococcus aureus [33]): 0 mm; zone of inhibition at 200 µg/mL (Proteus vulgaris [34]): 0 mm; zone of inhibition at 200 µg/mL [35]: 0 mm
COc1ccc(N2CCn3c(COc4ccc(Cl)cc4)nnc32)cc1	1.54	1.52	1.88	94.9	80.3	67.1	99.7	68.9	72.1	98.4	64.6	81.5									
Cc1ccc(N2CCn3c(COc4ccc(Cl)cc4C)nnc32)cc1	1	1.1	1.58	25.4	74.9	56.9	85.5	75.6	75.2	27.7	62.1	95.1	0	0	0	0	0	0	0	0	MIC (Staphylococcus aureus [36]): 44 µM (≈ 15.6 µg/mL); zone of inhibition at 100 µg/mL (Escherichia coli [21]): 0 mm; zone of inhibition at 100 µg/mL (Proteus vulgaris [22]): 0 mm; zone of inhibition at 200 µg/mL (Aspergillus sp. [23]): 0 mm; zone of inhibition at 100 µg/mL (Pseudomonas aeruginosa [24]): 0 mm; zone of inhibition at 100 µg/mL [26]: 11 mm; zone of inhibition at 200 µg/mL (Candida albicans [27]): 0 mm; zone of inhibition at 100 µg/mL (Streptococcus agalactiae [28]): 0 mm; zone of inhibition at 100 µg/mL (Klebsiella pneumoniae [29]): 0 mm; zone of inhibition at 200 µg/mL (Staphylococcus aureus [30]): 17 mm; zone of inhibition at 200 µg/mL (Klebsiella pneumoniae [31]): 0 mm; zone of inhibition at 100 µg/mL (Aspergillus sp. [32]): 0 mm; zone of inhibition at 100 µg/mL (Staphylococcus aureus [33]): 11 mm; zone of inhibition at 200 µg/mL (Proteus vulgaris [34]): 0 mm; zone of inhibition at 200 µg/mL [35]: 17 mm

The next lines start with results.

logKw [5]	logKw [7]	logKw [9]	Structure (SMILES)	viability at 100 µM [1] [%]	viability at 1 µM [2] [%]	viability at 50 µM [3] [%]	viability at 1 µM [4] [%]	viability at 100 µM (HeLa [6]) [%]	viability at 50 µM (HeLa [8]) [%]	viability at 50 µM [10] [%]	viability at 100 µM [11] [%]	viability at 1 µM (HeLa [12]) [%]	zone of inhibition at 200 µg/mL (Escherichia coli [13]) [mm]	zone of inhibition at 100 µg/mL (Klebsiella aerogenes [14]) [mm]	zone of inhibition at 200 µg/mL (Pseudomonas aeruginosa [15]) [mm]	zone of inhibition at 200 µg/mL (Klebsiella aerogenes [16]) [mm]	zone of inhibition at 200 µg/mL (Streptococcus pyogenes [17]) [mm]	zone of inhibition at 100 µg/mL (Streptococcus pyogenes [18]) [mm]	zone of inhibition at 200 µg/mL (Streptococcus agalactiae [19]) [mm]	zone of inhibition at 100 µg/mL (Candida albicans [20]) [mm]	further results
3.23	3.41	4.38	Clc1ccc(OCc2nnc3n2CCN3c2ccc(Cl)cc2)cc1	34	88.7	63.8	60.1	52.4	56.3	34.5	16.2	63.2									
3.04	3.55	4.27	Cc1ccc(N2CCn3c(COc4ccc(Cl)cc4)nnc32)cc1	39.9	88.1	68.4	104	77.9	78.3	39.5	64.7	89									
